In ChEMBL document CHEMBL1144684, “Evaluation of a series of naphthamides as potent, orally active vascular endothelial growth factor receptor-2 tyrosine kinase inhibitors” (J Med Chem, 2008):
Activity calls are given as the source filed them. No cut-off for these calls is given here.

Legend:
[1] = Cmax in Sprague-Dawley rat at 2 mg/kg, po; format: ADME, organism-based; design: dose 2 mg/kg, route oral; settings: in vivo
In short: (§1)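 Male Sprague–Dawley rats dosed iv via femoral vein as DMSO solution (1 or 0.5 mg/kg) or po by gavage as OraPlus suspension (pH 2.0–2.2 with methanesulfonic acid; 10 or 2 mg/kg). Serial jugular blood over 12–24 h; plasma acetonitrile precipitation, LC-MS/MS (MRM) with internal standard; noncompartmental parameters.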

[2] = Half life in cynomolgus monkey at 2 mg/kg, po; format: ADME, organism-based, Macaca fascicularis; design: dose 2 mg/kg, route oral; settings: in vivo
In short: (§2)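 Compound given iv and po as single doses; vehicles: mouse iv PEG 400, po OraPlus; dog iv DMSO, po 1% Tween-80/2% HPMC/97% water; cynomolgus iv propylene glycol, po suspension.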

[3] = system: HUVEC; experiment: Selectivity of IC50 for VEGF-induced proliferation over IC50 for bFGF-induced proliferation of HUVEC; format: functional, Homo sapiens
In short: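 HUVECs were seeded at 3000 cells/well in DMEM/10% FBS with pen/strep and cultured for 22 h. They were preincubated 2 h with serially diluted compound, then stimulated with 50 ng/mL VEGF or 20 ng/mL bFGF for 72 h at 37 °C, 5% CO2. Cells were washed, frozen at -70 °C and stained with CyQuant. IC50s came from a four-parameter logistic fit, averaged over ≥2 experiments; the VEGF IC50 was compared against the bFGF IC50.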

[4] = Mean residence time in mouse at 2 mg/kg, iv; format: ADME, organism-based; design: dose 2 mg/kg, route intravenous; settings: in vivo
In short: (§3)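 Intravenous dosing of male/unspecified animals per species; vehicles: mouse 2 mg/kg in Peg 400, dog 0.5 mg/kg in DMSO, cynomolgus monkey 0.5 mg/kg in propylene glycol. Parameters from plasma concentration–time data by noncompartmental analysis.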

[5] = Protein binding in mouse plasma; format: ADME, cell-free; settings: read-out: PPB (converted)
In short: (§4)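 Compound spiked into plasma at 5 µg/mL (12.9 µM) from a DMSO stock, incubated 37 °C 15 min, then ultracentrifuged 3 h at 37 °C. Supernatant below lipid layer measured by LC-MS (n = 6) against QC in plasma filtrate; % bound = 1 − (centrifuged concentration / mean QC) × 100.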

[6] = system: Rattus norvegicus; experiment: Inhibition of VEGF-induced angiogenesis in VEGF-soaked disk implanted in Sprague-Dawley rat cornea assessed as number of blood vessels intersecting the midpoint between disk and limbus after 7 days; format: functional; settings: 168 h
[7] = system: Liver microsomes; experiment: Metabolic stability assessed as covalent binding in absence of NADPH in rat liver microsomes at 10 uM after 1 hr; format: ADME, Microsome
In short: (§5)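 14C-labelled compound at 10 µM with human or rat liver microsomes (1 mg/mL) in 0.1 M potassium phosphate pH 7.4, with or without 1 mM NADPH and 1 mM glutathione, 60 min; quenched with ice-cold acetonitrile. Pellet washed with 80% methanol and ethanol/ether, solubilized, protein by BCA, radioactivity by scintillation counting.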

[8] = Tmax in mouse at 10 mg/kg, po; format: ADME, organism-based; design: dose 10 mg/kg, route oral; settings: in vivo
In short: (§6)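 Oral suspension dosing; vehicles: mouse 10 mg/kg in OraPlus, dog 0.5 mg/kg in 1% Tween-80/2% HPMC/97% water, cynomolgus monkey 2 mg/kg.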

[9] = Volume of distribution at steady state in dog at 0.5 mg/kg, iv; format: ADME, organism-based, Canis lupus familiaris; design: dose 0.5 mg/kg, route intravenous; settings: in vivo, read-out: Vdss; in short: as §3
[10] = Tmax in cynomolgus monkey at 2 mg/kg, po; format: ADME, organism-based, Macaca fascicularis; design: dose 2 mg/kg, route oral; settings: in vivo; in short: as §6
[11] = system: HUVEC; experiment: Inhibition of VEGF-induced proliferation of HUVEC; format: functional, cell-based; settings: Homo sapiens
[12] = system: Calu-6 (Homo sapiens); experiment: Antitumor activity in human Calu6 cell xenografted CD1 nu/nu mouse assessed as inhibition of tumor growth at 60 mg/kg, po qd for 14 days; settings: Calu-6, po, 336 h, read-out: TGI
[13] = Cmax in VEGF-soaked disk implanted in Sprague-Dawley rat; format: ADME, organism-based; settings: in vivo
[14] = system: Liver microsomes; experiment: Metabolic stability assessed as covalent binding in presence of NADPH and GSH in rat liver microsomes at 10 uM after 1 hr; format: ADME, Microsome; in short: as §5
[15] = biological target: Vascular endothelial growth factor receptor 1 (Homo sapiens, UniProt P17948); experiment: Inhibition of human VEGFR1
[16] = Half life in Sprague-Dawley rat at 0.5 mg/kg, iv; format: ADME, organism-based; design: dose 0.5 mg/kg, route intravenous; settings: in vivo; in short: as §1
[17] = biological target: T1, Aurora kinase A (Homo sapiens, UniProt O14965); experiment: Inhibition of Aurora A
T1 sequence (O14965 whole entry): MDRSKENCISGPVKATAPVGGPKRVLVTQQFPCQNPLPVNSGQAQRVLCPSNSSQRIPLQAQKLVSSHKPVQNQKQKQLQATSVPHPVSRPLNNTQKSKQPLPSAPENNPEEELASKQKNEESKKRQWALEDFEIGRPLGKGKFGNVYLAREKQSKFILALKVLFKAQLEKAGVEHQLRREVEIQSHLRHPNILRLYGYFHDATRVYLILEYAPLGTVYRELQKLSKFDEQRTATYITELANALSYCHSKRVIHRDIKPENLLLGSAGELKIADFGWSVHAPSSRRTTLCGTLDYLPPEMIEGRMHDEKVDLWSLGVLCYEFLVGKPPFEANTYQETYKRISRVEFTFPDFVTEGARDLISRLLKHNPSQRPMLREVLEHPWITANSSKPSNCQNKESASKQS

[18] = system: Mus musculus; experiment: Cmax in human HT29 cell xenografted CD1 nu/nu mouse at 10 mg/kg, po qd; format: ADME, organism-based, HT-29; design: dose 10 mg/kg, route oral; settings: in vivo
[19] = Clearance in cynomolgus monkey at 0.5 mg/kg, iv; format: ADME, organism-based, Macaca fascicularis; design: dose 0.5 mg/kg, route intravenous; settings: in vivo; in short: as §2
[20] = biological target: Tyrosine-protein kinase ABL1 (Homo sapiens, UniProt P00519)
[21] = AUC (0 to 24 hrs) in dog at 0.5 mg/kg, po; format: ADME, organism-based, Canis lupus familiaris; design: time < 24 hr, dose 0.5 mg/kg, route oral; settings: plasma; in short: as §2
[22] = biological target: Hepatocyte growth factor receptor (Homo sapiens, UniProt P08581); experiment: Inhibition of c-Met
[23] = Volume of distribution at steady state in Sprague-Dawley rat at 0.5 mg/kg, iv; format: ADME, organism-based; design: dose 0.5 mg/kg, route intravenous; settings: in vivo, read-out: Vdss
In short: (§7)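 Male Sprague–Dawley rats dosed iv at 0.5 mg/kg as DMSO solution or po at 2 mg/kg as suspension in 100% OraPlus. Serial jugular blood, plasma LC-MS/MS quantitation, noncompartmental analysis.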

[24] = Protein binding in dog plasma; format: ADME, organism-based, Canis lupus familiaris; settings: read-out: PPB (converted); in short: as §4
[25] = Oral bioavailability in Sprague-Dawley rat at 2 mg/kg; format: ADME, organism-based; settings: in vivo; in short: as §7
[26] = system: Calu-6 (Homo sapiens); experiment: Antitumor activity in human Calu6 cell xenografted CD1 nu/nu mouse assessed as inhibition of tumor growth at 6 mg/kg, po qd for 14 days; settings: Calu-6, po, 336 h, read-out: TGI
[27] = Oral bioavailability in dog at 0.5 mg/kg, po; format: ADME, organism-based, Canis lupus familiaris; settings: in vivo; in short: as §6
[28] = Mean residence time in dog at 0.5 mg/kg, iv; format: ADME, organism-based, Canis lupus familiaris; design: dose 0.5 mg/kg, route intravenous; settings: in vivo; in short: as §3
[29] = Volume of distribution at steady state in mouse at 2 mg/kg, iv; format: ADME, organism-based; design: dose 2 mg/kg, route intravenous; settings: in vivo, read-out: Vdss; in short: as §3

Vascular endothelial growth factor receptor 1, sequence (P17948 whole entry): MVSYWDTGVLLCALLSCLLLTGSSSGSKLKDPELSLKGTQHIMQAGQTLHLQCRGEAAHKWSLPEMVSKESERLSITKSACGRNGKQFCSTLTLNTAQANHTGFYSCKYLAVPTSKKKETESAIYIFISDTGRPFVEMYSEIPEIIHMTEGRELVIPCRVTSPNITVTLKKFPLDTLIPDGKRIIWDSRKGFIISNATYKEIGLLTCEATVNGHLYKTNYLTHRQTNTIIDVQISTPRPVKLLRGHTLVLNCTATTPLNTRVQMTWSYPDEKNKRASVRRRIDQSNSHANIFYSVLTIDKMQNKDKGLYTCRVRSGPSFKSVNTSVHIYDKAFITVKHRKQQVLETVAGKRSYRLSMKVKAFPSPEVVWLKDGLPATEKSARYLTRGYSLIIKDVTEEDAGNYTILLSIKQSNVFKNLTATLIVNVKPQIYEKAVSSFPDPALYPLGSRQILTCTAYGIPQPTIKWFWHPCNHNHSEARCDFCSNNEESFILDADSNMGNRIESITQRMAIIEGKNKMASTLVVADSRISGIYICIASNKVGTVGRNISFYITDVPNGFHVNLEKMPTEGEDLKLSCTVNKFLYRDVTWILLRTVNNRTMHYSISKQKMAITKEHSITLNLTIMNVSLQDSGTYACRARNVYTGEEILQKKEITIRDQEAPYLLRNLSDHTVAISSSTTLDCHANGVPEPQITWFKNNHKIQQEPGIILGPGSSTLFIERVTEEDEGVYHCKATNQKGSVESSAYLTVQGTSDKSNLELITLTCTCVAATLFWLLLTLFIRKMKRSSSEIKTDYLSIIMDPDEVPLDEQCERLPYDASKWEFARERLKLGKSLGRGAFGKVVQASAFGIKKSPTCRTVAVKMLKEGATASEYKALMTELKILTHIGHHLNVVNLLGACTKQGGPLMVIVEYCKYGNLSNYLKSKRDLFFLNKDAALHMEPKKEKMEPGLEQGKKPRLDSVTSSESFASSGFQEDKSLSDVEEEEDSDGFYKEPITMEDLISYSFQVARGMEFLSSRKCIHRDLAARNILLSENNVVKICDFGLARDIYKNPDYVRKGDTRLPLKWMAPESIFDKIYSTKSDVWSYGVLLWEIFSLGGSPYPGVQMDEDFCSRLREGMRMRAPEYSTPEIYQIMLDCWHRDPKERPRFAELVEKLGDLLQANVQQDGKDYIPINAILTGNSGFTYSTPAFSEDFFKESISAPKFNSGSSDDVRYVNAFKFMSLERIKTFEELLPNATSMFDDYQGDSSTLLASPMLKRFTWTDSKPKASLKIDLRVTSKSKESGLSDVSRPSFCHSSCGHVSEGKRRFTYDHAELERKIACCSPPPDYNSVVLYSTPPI
Tyrosine-protein kinase ABL1, sequence (P00519 whole entry): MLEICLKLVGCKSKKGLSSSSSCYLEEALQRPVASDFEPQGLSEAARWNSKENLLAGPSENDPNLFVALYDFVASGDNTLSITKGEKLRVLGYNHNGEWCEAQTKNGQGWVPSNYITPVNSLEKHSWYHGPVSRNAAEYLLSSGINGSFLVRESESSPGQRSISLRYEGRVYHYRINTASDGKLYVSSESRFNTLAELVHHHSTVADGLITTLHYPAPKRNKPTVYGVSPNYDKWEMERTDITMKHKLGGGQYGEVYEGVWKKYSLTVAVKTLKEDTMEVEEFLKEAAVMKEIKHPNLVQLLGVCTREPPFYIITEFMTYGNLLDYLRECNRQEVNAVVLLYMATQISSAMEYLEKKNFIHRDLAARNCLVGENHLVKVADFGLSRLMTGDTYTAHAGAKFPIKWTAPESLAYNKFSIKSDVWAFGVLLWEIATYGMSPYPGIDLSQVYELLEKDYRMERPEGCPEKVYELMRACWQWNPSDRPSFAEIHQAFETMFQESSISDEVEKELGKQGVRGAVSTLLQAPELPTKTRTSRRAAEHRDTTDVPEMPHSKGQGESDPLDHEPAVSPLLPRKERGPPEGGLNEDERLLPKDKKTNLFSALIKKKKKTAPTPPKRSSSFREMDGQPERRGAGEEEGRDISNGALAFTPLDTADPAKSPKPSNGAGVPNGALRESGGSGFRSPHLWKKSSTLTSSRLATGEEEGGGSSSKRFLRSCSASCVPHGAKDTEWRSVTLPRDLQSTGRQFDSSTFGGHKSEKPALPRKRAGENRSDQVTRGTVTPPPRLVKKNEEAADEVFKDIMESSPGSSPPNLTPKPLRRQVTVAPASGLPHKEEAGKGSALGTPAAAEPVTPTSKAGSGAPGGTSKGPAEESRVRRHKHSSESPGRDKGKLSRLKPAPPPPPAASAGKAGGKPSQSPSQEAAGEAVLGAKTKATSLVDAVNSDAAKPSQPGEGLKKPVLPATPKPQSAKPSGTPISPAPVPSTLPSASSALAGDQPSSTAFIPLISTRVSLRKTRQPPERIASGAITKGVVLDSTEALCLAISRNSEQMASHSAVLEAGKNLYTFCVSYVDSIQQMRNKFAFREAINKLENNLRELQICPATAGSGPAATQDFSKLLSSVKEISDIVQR
Hepatocyte growth factor receptor, sequence (P08581 whole entry): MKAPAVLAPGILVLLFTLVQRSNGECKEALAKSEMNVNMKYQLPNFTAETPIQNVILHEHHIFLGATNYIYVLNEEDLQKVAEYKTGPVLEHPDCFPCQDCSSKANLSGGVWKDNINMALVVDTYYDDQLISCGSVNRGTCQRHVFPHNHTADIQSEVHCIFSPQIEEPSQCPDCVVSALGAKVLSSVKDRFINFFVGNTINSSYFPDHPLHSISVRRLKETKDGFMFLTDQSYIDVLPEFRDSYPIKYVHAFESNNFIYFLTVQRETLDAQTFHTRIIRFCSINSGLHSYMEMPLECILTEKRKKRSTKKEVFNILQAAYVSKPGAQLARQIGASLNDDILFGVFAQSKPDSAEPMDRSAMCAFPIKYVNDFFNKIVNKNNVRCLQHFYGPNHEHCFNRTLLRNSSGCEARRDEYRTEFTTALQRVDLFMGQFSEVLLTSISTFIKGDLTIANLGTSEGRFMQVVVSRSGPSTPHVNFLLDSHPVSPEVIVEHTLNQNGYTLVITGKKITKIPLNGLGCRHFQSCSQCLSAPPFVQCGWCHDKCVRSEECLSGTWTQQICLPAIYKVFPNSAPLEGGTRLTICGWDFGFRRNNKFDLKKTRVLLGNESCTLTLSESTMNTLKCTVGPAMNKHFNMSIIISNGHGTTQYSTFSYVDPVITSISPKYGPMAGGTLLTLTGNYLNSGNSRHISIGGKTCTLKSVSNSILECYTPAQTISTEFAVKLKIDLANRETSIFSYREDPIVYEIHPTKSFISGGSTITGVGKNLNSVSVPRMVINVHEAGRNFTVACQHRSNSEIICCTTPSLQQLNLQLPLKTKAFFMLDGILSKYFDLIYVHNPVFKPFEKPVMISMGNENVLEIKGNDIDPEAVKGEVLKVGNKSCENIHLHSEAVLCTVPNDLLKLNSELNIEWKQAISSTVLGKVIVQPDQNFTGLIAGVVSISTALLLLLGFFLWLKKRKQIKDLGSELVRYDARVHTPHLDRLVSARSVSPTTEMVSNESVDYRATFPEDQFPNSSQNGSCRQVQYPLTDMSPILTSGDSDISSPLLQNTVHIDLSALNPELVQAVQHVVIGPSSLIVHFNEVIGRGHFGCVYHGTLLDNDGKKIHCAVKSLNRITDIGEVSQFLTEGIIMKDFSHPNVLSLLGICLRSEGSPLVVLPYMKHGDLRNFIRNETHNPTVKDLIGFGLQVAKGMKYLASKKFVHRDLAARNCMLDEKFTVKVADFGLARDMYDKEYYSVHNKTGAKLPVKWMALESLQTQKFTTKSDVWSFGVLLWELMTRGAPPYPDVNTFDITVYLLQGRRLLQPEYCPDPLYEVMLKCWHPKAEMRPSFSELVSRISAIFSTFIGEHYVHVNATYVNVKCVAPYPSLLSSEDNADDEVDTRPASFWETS

## COc1cc2nccc(Oc3ccc4c(C(N)=O)cccc4c3)c2cc1OC
[1]
  Cmax: 1690 ng/mL
[2]
  half-life: 780 min
[3]
  Selectivity ratio: >100
[4]
  MRT: 2.3 h
[5]
  fraction unbound: 0.027
[6]
  ED50: 0.04 mg/kg
[7]
  Stability: 14 pmol/mg/h
[8]
  Tmax: 15 min
[9]
  Vd: 1.86 L/kg
[10]
  Tmax: 49.8 min
[11]
  IC50: 2.1 nM
[12]
  inhibition in vivo at 60 mg/kg: 88%
[13]
  Cmax: 50 nM
[14]
  Stability: 3.2 pmol/mg/h
[15]
  Activity: Active
[16]
  half-life: 360 min
[17]
  IC50: 5 µM
[18]
  Cmax: 1300 nM
[19]
  clearance: 13 mL/min/kg
[20]
  IC50: 110 nM
[21]
  AUC(0-t) at 24 h: 3650 ng·h/mL
[22]
  IC50: 6.9 µM
[23]
  Vd: 1.06 L/kg
[24]
  fraction unbound: 0.038
[25]
  bioavailability: 96%
[26]
  inhibition in vivo at 6 mg/kg: 52%
[27]
  bioavailability: 73%
[28]
  MRT: 18 h
[29]
  Vd: 5.74 L/kg
